Data published in ChEMBL document CHEMBL2040727, “Substituted thiazoles VI. Synthesis and antitumor activity of new 2-acetamido- and 2 or 3-propanamido-thiazole analogs” (2012).

Tests used:
Format in all cases: functional
NCI-H460 = test: Growth inhibition of human NCI-H460 cells at 10 uM after 48 hrs by coulter counter analysis; settings: NCI-H460, 48 h, read-out: GI
How it was run: (§1)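 Single-dose NCI 60-line panel screen of test compounds. Cells grown in RPMI 1640 with 10% FBS. Compounds dissolved in DMSO, then diluted in phosphate buffer saline (final DMSO below 1%). Wells run in duplicate at 6 × 10⁴ cells/ml. Controls held PBS and DMSO at matching dilutions. Incubation 48 h at 37 °C under humidified 5% CO2. Cells diluted tenfold in saline and counted by Coulter counter. Percent growth inhibition taken from mean-graph of treated-cell growth.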

786-0 = test: Growth inhibition of human 786-0 cells at 10 uM after 48 hrs by coulter counter analysis; settings: 786-0, 48 h, read-out: GI; how it was run: as §1
MDA-MB-231 = test: Growth inhibition of human MDA-MB-231 cells at 10 uM after 48 hrs by coulter counter analysis; settings: MDA-MB-231, 48 h, read-out: GI; how it was run: as §1
RPMI-8226 = test: Growth inhibition of human RPMI8226 cells at 10 uM after 48 hrs by coulter counter analysis; settings: RPMI-8226, 48 h, read-out: GI; how it was run: as §1
SNB-75 = test: Growth inhibition of human SNB75 cells at 10 uM after 48 hrs by coulter counter analysis; settings: SNB-75, 48 h, read-out: GI
How it was run: (§2)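 Single-dose screen in the NCI 60 cell line panel. Cells grown in RPMI 1640 with 10% FBS. Compounds dissolved in DMSO and diluted in phosphate buffered saline, final DMSO under 1%. Duplicate wells seeded from culture at 6 × 10⁴ cells/ml. Incubated 48 h at 37 °C, humidified, 5% CO2. Cells diluted tenfold in saline and Coulter-counted. Percent growth inhibition computed against PBS/DMSO controls.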

U-251 = test: Growth inhibition of human U251 cells at 10 uM after 48 hrs by coulter counter analysis; settings: U-251, 48 h, read-out: GI; how it was run: as §2
HT-29 = test: Growth inhibition of human HT-29 cells at 10 uM after 48 hrs by coulter counter analysis; settings: HT-29, 48 h, read-out: GI; how it was run: as §1
NCI-H322M = test: Growth inhibition of human NCI-H322M cells at 10 uM after 48 hrs by coulter counter analysis; settings: read-out: GI; how it was run: as §1
EKVX = test: Growth inhibition of human EKVX cells at 10 uM after 48 hrs by coulter counter analysis; settings: read-out: GI; how it was run: as §1
NCI-H23 = test: Growth inhibition of human NCI-H23 cells at 10 uM after 48 hrs by coulter counter analysis; settings: NCI-H23, 48 h, read-out: GI; how it was run: as §1
MDA-MB-468 = test: Growth inhibition of human MDA-MB-468 cells at 10 uM after 48 hrs by coulter counter analysis; settings: MDA-MB-468, 48 h, read-out: GI; how it was run: as §1
A549 = test: Growth inhibition of human A549/ATCC cells at 10 uM after 48 hrs by coulter counter analysis; settings: A549, 48 h, read-out: GI; how it was run: as §1
BT-549 = test: Growth inhibition of human BT549 cells at 10 uM after 48 hrs by coulter counter analysis; settings: BT-549, 48 h, read-out: GI; how it was run: as §1
OVCAR-3 = test: Growth inhibition of human OVCAR3 cells at 10 uM after 48 hrs by coulter counter analysis; settings: OVCAR-3, 48 h, read-out: GI; how it was run: as §1
UO-31 = test: Growth inhibition of human UO31 cells at 10 uM after 48 hrs by coulter counter analysis; settings: UO-31, 48 h, read-out: GI; how it was run: as §2
SK-MEL-28 = test: Growth inhibition of human SK-MEL-28 cells at 10 uM after 48 hrs by coulter counter analysis; settings: SK-MEL-28, 48 h, read-out: GI; how it was run: as §1
HOP-92 = test: Growth inhibition of human HOP92 cells at 10 uM after 48 hrs by coulter counter analysis; settings: HOP-92, 48 h, read-out: GI; how it was run: as §1
DU-145 = test: Growth inhibition of human DU145 cells at 10 uM after 48 hrs by coulter counter analysis; settings: DU-145, 48 h, read-out: GI; how it was run: as §1
NCI-H226 = test: Growth inhibition of human NCI-H226 cells at 10 uM after 48 hrs by coulter counter analysis; settings: NCI-H226, 48 h, read-out: GI; how it was run: as §1
[1] = Growth inhibition of human NCI-ADR-RES cells at 10 uM after 48 hrs by coulter counter analysis; settings: read-out: GI; how it was run: as §1
KM12 = test: Growth inhibition of human KM12 cells at 10 uM after 48 hrs by coulter counter analysis; settings: KM12, 48 h, read-out: GI; how it was run: as §1
HOP-62 = test: Growth inhibition of human HOP62 cells at 10 uM after 48 hrs by coulter counter analysis; settings: HOP-62, 48 h, read-out: GI; how it was run: as §1
ACHN = test: Growth inhibition of human ACHN cells at 10 uM after 48 hrs by coulter counter analysis; settings: read-out: GI; how it was run: as §1
HCT-116 = test: Growth inhibition of human HCT116 cells at 10 uM after 48 hrs by coulter counter analysis; settings: HCT-116, 48 h, read-out: GI; how it was run: as §1
CAKI-1 = test: Growth inhibition of human Caki1 cells at 10 uM after 48 hrs by coulter counter analysis; settings: CAKI-1, 48 h, read-out: GI; how it was run: as §1
SK-MEL-5 = test: Growth inhibition of human SK-MEL-5 cells at 10 uM after 48 hrs by coulter counter analysis; settings: SK-MEL-5, 48 h, read-out: GI; how it was run: as §1
OVCAR-8 = test: Growth inhibition of human OVCAR8 cells at 10 uM after 48 hrs by coulter counter analysis; settings: OVCAR-8, 48 h, read-out: GI; how it was run: as §1
K562 = test: Growth inhibition of human K562 cells at 10 uM after 48 hrs by coulter counter analysis; settings: K562, 48 h, read-out: GI; how it was run: as §1
OVCAR-5 = test: Growth inhibition of human OVCAR5 cells at 10 uM after 48 hrs by coulter counter analysis; settings: OVCAR-5, 48 h, read-out: GI; how it was run: as §1
SN12C = test: Growth inhibition of human SN12C cells at 10 uM after 48 hrs by coulter counter analysis; settings: read-out: GI; how it was run: as §1
PC-3 = test: Growth inhibition of human PC3 cells at 10 uM after 48 hrs by coulter counter analysis; settings: PC-3, 48 h, read-out: GI; how it was run: as §1
SR = test: Growth inhibition of human SR cells at 10 uM after 48 hrs by coulter counter analysis; settings: read-out: GI; how it was run: as §2
SF-295 = test: Growth inhibition of human SF295 cells at 10 uM after 48 hrs by coulter counter analysis; settings: SF-295, 48 h, read-out: GI; how it was run: as §1
SW-620 = test: Growth inhibition of human SW620 cells at 10 uM after 48 hrs by coulter counter analysis; settings: SW-620, 48 h, read-out: GI; how it was run: as §2
CCRF-CEM = test: Growth inhibition of human CCRF-CEM cells at 10 uM after 48 hrs by coulter counter analysis; settings: read-out: GI; how it was run: as §1
T47D = test: Growth inhibition of human T47D cells at 10 uM after 48 hrs by coulter counter analysis; settings: read-out: GI; how it was run: as §2

| Structure (SMILES) | inhibition of growth at 10 µM (NCI-H460) [%] | inhibition of growth at 10 µM (786-0) [%] | inhibition of growth at 10 µM (MDA-MB-231) [%] | inhibition of growth at 10 µM (RPMI-8226) [%] | inhibition of growth at 10 µM (SNB-75) [%] | inhibition of growth at 10 µM (U-251) [%] | inhibition of growth at 10 µM (HT-29) [%] | inhibition of growth at 10 µM (NCI-H322M) [%] | inhibition of growth at 10 µM (EKVX) [%] | inhibition of growth at 10 µM (NCI-H23) [%] | inhibition of growth at 10 µM (MDA-MB-468) [%] | inhibition of growth at 10 µM (A549) [%] | inhibition of growth at 10 µM (BT-549) [%] | inhibition of growth at 10 µM (OVCAR-3) [%] | inhibition of growth at 10 µM (UO-31) [%] | inhibition of growth at 10 µM (SK-MEL-28) [%] | inhibition of growth at 10 µM (HOP-92) [%] | inhibition of growth at 10 µM (DU-145) [%] | inhibition of growth at 10 µM (NCI-H226) [%] | inhibition of growth at 10 µM [1] [%] | other results |
| --- | --- | --- | --- | --- | --- | --- | --- | --- | --- | --- | --- | --- | --- | --- | --- | --- | --- | --- | --- | --- | --- |
| CCOC(=O)c1sc(NC(=O)CCN2CCOCC2)nc1C | < 10 | < 10 | < 10 | < 10 | < 10 | < 10 | < 10 | < 10 | < 10 | < 10 | < 10 | < 10 | < 10 | < 10 | 10.6 | < 10 | 21.9 | < 10 | < 10 | < 10 | inhibition of growth at 10 µM (KM12): < 10%; inhibition of growth at 10 µM (HOP-62): < 10%; inhibition of growth at 10 µM (ACHN): < 10%; inhibition of growth at 10 µM (HCT-116): < 10%; inhibition of growth at 10 µM (CAKI-1): < 10%; inhibition of growth at 10 µM (SK-MEL-5): < 10%; inhibition of growth at 10 µM (OVCAR-8): < 10%; inhibition of growth at 10 µM (K562): < 10%; inhibition of growth at 10 µM (OVCAR-5): < 10%; inhibition of growth at 10 µM (SN12C): < 10%; inhibition of growth at 10 µM (PC-3): < 10%; inhibition of growth at 10 µM (SR): < 10%; inhibition of growth at 10 µM (SF-295): < 10%; inhibition of growth at 10 µM (SW-620): < 10%; inhibition of growth at 10 µM (CCRF-CEM): < 10%; inhibition of growth at 10 µM (T47D): < 10% |
| CC(C(=O)Nc1nccs1)N1CCN(C)CC1 (configuration not stated) | < 10 | < 10 | < 10 | < 10 | 15.5 | < 10 | < 10 | < 10 | < 10 | < 10 | < 10 | < 10 | < 10 | < 10 | 19.4 | < 10 | < 10 | < 10 | < 10 | < 10 | inhibition of growth at 10 µM (KM12): < 10%; inhibition of growth at 10 µM (HOP-62): < 10%; inhibition of growth at 10 µM (ACHN): < 10%; inhibition of growth at 10 µM (HCT-116): < 10%; inhibition of growth at 10 µM (CAKI-1): < 10%; inhibition of growth at 10 µM (SK-MEL-5): < 10%; inhibition of growth at 10 µM (OVCAR-8): < 10%; inhibition of growth at 10 µM (K562): < 10%; inhibition of growth at 10 µM (OVCAR-5): < 10%; inhibition of growth at 10 µM (SN12C): < 10%; inhibition of growth at 10 µM (PC-3): < 10%; inhibition of growth at 10 µM (SR): < 10%; inhibition of growth at 10 µM (SF-295): < 10%; inhibition of growth at 10 µM (SW-620): < 10%; inhibition of growth at 10 µM (CCRF-CEM): < 10%; inhibition of growth at 10 µM (T47D): < 10% |
